Wee1 stabilizer: blocks degradation of human Wee1 kinase. hit rate 1.2% among 220,000. AID 1321. HeLa Luc-Wee1K328M stability, luciferase luminescence; 100% = proteasome inhibitor MG132 effect. reporter increase, % at 5 µM;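 active = activation above the mean of all tested compounds plus 3 SD, set per screening run, cut at about 8.8% in these data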;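 note: cells exposed to compound for 20 h before luminescence read; 0% = DMSO alone and 100% = MG132 at 30 µM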
CHOP inh: blocks CHOP induction under ER stress | AID 2732 | inhibition, % at 10 µM | CHO-K1 CHOP-promoter luciferase, tunicamycin-induced, 15-18 h | hit rate 3.8% among 220,000;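 active = compounds that reduced the stress-induced luciferase reporter signal by more than about 70% of percent inhibition, limit read from the data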;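 note: 0% = tunicamycin plus vehicle and 100% = wells without tunicamycin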
Arbovirus inh: blocks arbovirus infection. arbovirus infection cell-based antiviral screen. inhibition, % at 10 µM. hit rate 0.37% among 200,000. AID 1251; in the data active = inhibition above about 30%
Rad51 HR inh: Rad51 (human) homologous recombination inhibition; Q06609; hRad51 DNA strand exchange, fluorescence dequenching; inhibition, % at 10 µM; hit rate 0.085% among 200,000;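 active = inhibition above 40% at the single screening dose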;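 note: 0% = DMSO control wells and 100% = blanks with heterologous ssDNA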
Target sequence (Q06609 whole entry, looked up): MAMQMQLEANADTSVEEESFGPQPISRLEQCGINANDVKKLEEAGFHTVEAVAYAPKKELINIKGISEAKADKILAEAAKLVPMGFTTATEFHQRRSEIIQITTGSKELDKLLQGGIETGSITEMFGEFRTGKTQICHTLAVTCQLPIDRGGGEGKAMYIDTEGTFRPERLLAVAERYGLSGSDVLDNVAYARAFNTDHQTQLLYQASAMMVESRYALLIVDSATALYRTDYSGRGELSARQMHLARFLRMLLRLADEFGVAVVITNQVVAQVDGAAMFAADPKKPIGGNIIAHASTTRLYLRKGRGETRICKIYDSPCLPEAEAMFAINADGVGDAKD
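Material: hRad51 filaments on single-stranded DNA; Reagent: Donor/quencher-labelled 47-bp dsDNA substrate; Compound: 10 µM final, single point; Schedule: 37 °C 15-min filament assembly, 30-min compound preincubation, 15-min exchange; Technique: FRET fluorescence, excitation 485 nm, emission 520 nm; Benchmarks: control wells and blank wells on each plate.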
Lmaj promast: reduces viability of Leishmania major promastigotes. AID 1063. hit rate 9% among 200,000. inhibition, % at 10 µM. resazurin fluorescence viability;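 note: promastigotes grown with compound for 44 hours at 28 °C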
PKD1 kinase inh: PKD1 (human) kinase inhibition. Q15139. PKD1 kinase fluorescence polarization assay. inhibition, % (test concentration not listed). hit rate 0.056% among 200,000. AID 797
* marks the source's active call; other numbers are inactive results; nt = not tested or not shown. Hits are enriched below; roughly 12% of the tested compounds scored in any of these assays. Cut-off read from the data, not from the text of the source, unless noted: active = inhibition above about 50%; inactive = the rest.

SMILES	Wee1 stabilizer	CHOP inh	Arbovirus inh	Rad51 HR inh	Lmaj promast	PKD1 kinase inh
O=C(O)c1ccc(N2C(=O)C3ON(c4ccccc4)C(c4ccccc4F)C3C2=O)cc1 (stereo not drawn)	-1	11	3	2	-8	5
CCn1c(C)cs/c1=N\C(=S)Nc1ccccc1C	2	15	4	3	22	-8
CCCC[n+]1ccn(-c2nc3ccccc3nc2[N-]S(=O)(=O)c2ccc(C)cc2)c1	4	-20	-9	6	99*	0
O=C(NN1C(=O)c2ccccc2NC1c1ccc([N+](=O)[O-])o1)c1ccc([N+](=O)[O-])cc1 (stereo not drawn)	2	-42	4	29	95*	-1
Cc1cc(-c2ccccc2)nc(Cl)c1C#N	2	53	-7	nt	70*	13
Cc1nc2ccccc2[nH]c1=O	-1	13	nt	-6	nt	nt
CCc1ccc(NC(=O)CC2C(=O)N(c3ccc(C)cc3)C(=O)N2CCc2ccncc2)cc1 (stereo not drawn)	-2	8	1	-9	51*	-4
CCN(CC)CCN1C2=C(C(=O)CC(C)(C)C2)C(c2cccc(F)c2)C2=C1CC(C)(C)CC2=O	1	25	4	-2	22	2
S=c1[nH]nc(-c2cc(-c3ccccc3)n[nH]2)n1/N=C/C(Br)=C/c1ccccc1	8	-14	nt	-7	nt	nt
COC(=O)c1ccc(Oc2nc(Nc3ccc(C)c(C)c3)nc(N(C)C)n2)cc1	0	54	19	1	74*	-2
O=C(NN1C(=O)c2ccccc2NC1c1ccco1)c1ccccc1 (stereo not drawn)	1	13	2	29	-7	-9
COc1ccccc1NC(=S)N(Cc1ccc(C)cc1)Cc1ccccn1	-3	-8	1	-2	91*	0
Cc1cc(C)n(CCC(=O)N/N=C/c2ccc(Br)c([N+](=O)[O-])c2)n1	-1	-1	nt	nt	nt	nt
COc1ccc(CNC(=O)COC(=O)/C=C/c2cccc(Br)c2)cc1OC	1	3	-1	0	-5	4
COC(=O)c1cccc(C(=O)N2CCC(CO)(Cc3ccccc3Cl)CC2)c1	1	22	0	27	25	4
CCOC(=O)CN1C(=O)S/C(=C/C=C/c2ccc(N(C)C)cc2)C1=O	3	3	-6	nt	-4	10
Cc1cc(N2CCN(c3ccccc3)CC2)n2ncnc2n1	-1	-15	-7	-1	-5	-8
COc1cccc(C2C([N+](=O)[O-])=C(N)Oc3cc(C)oc(=O)c32)c1 (stereo not drawn)	3	1	nt	nt	nt	nt
C#CCNc1c2c(nc3ncnn13)CC(C)CC2 (stereo not drawn)	4	2	nt	39	nt	nt
CCN(CC)CCCCCCCCOC(=O)c1cc(OC)c(OC)c(OC)c1	nt	1	nt	nt	nt	nt
CCCCN1C2=C(C(=O)CC(C)(C)C2)C(c2ccccc2)C2=C1c1ccccc1C2=O (stereo not drawn)	7	32	3	0	84*	-3
COCCN(Cc1nc(C2(c3ccc(C)cc3)CCCC2)no1)C(C)C	-2	8	7	nt	-2	2
Cc1cc(C)nc(N2CCCC(C(=O)NCc3cccc(C(F)(F)F)c3)C2)n1 (stereo not drawn)	-1	83*	-15	3	-1	-3
CC(C)C(OC(=O)c1cccs1)C(=O)NCc1ccccc1 (stereo not drawn)	1	2	-1	nt	1	-8
CSCCC1NC2(C(=O)Nc3c(Cl)cccc32)[C@@H]2C(=O)N(C3CCCC3)C(=O)[C@H]12 (stereo partly drawn)	-1	15	8	5	14	-11
SMILES	Wee1 stabilizer	CHOP inh	Arbovirus inh	Rad51 HR inh	Lmaj promast	PKD1 kinase inh
COc1ccc(-c2nc(-c3ccccc3)[nH]c(=O)c2C#N)cc1	-2	18	1	3	-11	-6
O=C1CC(NN2CCCCC2)C(=O)N1c1ccccc1 (stereo not drawn)	1	4	-5	nt	-4	0
N#CC(Nc1ccccc1)c1ccccc1OCc1ccccc1 (stereo not drawn)	-2	89*	-24	-3	11	7
O=C(OCc1nc2ccc(Cl)cc2n1CCO)c1ccccc1C(=O)c1ccccc1	-1	19	12	4	60*	-23
COc1cccc(CNC(=O)CN(c2cc(C)cc(C)c2)S(=O)(=O)c2c(C)noc2C)c1	1	58	3	5	65*	-4
O=C(N/N=C/c1ccc(O)cc1O)c1ccc(CN2C(=O)c3cccc4cccc2c34)cc1	5	60	-23	4	100*	3
